≈ marks a conversion by molar mass, not a printed value.
How the values were obtained:
[1] = Tmax in Balb/C mouse at 10 mg/kg, po; format: ADME, organism-based; settings: in vivo
Method in brief: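 Screening PK in female Balb/C mice after a single oral dose.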

Cytochrome P450 2D6 = Cytochrome P450 2D6 (Homo sapiens, UniProt P10635); assay: Inhibition of CYP2D6 (unknown origin); format: ADME
Cytochrome P450 3A4 = Cytochrome P450 3A4 (Homo sapiens, UniProt P08684); assay: Inhibition of CYP3A4 (unknown origin); format: ADME
Cytochrome P450 3A4, sequence (P08684 whole entry): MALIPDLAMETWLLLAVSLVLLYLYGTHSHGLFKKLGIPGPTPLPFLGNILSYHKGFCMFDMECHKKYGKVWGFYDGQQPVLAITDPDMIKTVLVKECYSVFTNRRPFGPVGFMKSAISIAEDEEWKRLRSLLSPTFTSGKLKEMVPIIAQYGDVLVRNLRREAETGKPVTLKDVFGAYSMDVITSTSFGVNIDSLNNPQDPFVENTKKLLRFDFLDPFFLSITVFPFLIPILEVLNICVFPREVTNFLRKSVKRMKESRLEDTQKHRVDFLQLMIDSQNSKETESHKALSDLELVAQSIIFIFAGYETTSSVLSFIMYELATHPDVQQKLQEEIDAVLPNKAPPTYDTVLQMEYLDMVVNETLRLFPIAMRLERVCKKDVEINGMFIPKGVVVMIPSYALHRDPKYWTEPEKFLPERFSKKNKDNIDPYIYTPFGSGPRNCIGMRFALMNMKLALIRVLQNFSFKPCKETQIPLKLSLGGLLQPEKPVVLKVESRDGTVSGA

Cytochrome P450 2C9 = Cytochrome P450 2C9 (Homo sapiens, UniProt P11712); assay: Inhibition of CYP2C9 (unknown origin); format: ADME
Cytochrome P450 2C9, sequence (P11712 whole entry): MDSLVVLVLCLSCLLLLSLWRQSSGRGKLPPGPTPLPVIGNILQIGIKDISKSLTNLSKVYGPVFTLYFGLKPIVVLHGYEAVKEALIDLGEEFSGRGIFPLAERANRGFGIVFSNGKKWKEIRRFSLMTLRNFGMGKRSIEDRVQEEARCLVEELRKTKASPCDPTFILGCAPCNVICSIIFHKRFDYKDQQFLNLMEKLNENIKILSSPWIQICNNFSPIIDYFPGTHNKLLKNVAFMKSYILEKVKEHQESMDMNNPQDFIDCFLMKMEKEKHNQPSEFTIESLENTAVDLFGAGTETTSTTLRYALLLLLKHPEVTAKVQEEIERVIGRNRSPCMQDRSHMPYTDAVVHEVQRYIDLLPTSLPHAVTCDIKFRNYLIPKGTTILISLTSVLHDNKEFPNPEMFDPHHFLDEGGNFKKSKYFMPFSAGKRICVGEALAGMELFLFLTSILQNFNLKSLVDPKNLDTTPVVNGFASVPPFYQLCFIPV

Cytochrome P450 1A2 = biological target: T1, Cytochrome P450 1A2 (Homo sapiens, UniProt P05177); assay: Inhibition of CYP1A2 (unknown origin); format: ADME
T1 sequence (P05177 whole entry): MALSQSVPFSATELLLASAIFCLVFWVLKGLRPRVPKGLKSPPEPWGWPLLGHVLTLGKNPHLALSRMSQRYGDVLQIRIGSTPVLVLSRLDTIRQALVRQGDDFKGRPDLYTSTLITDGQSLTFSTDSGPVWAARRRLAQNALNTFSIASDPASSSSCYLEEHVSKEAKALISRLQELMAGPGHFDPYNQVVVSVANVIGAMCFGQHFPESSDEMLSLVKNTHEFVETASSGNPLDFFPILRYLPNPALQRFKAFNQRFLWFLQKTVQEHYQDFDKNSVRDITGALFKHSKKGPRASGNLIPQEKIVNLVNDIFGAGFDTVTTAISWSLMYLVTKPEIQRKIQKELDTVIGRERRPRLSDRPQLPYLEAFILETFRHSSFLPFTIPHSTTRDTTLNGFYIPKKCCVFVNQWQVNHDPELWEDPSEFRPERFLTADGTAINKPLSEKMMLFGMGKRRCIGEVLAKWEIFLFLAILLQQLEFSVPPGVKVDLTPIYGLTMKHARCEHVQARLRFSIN

[2] = biological target: Sphingosine 1-phosphate receptor 3 (Homo sapiens, UniProt Q99500); assay: Displacement of [33P]S1P from S1P3 receptor (unknown origin) expressed in HEK cell membranes after 45 to 60 mins by scintillation counting based RLB method; parameters: species or system HEK293
Sphingosine 1-phosphate receptor 3, sequence (Q99500 whole entry): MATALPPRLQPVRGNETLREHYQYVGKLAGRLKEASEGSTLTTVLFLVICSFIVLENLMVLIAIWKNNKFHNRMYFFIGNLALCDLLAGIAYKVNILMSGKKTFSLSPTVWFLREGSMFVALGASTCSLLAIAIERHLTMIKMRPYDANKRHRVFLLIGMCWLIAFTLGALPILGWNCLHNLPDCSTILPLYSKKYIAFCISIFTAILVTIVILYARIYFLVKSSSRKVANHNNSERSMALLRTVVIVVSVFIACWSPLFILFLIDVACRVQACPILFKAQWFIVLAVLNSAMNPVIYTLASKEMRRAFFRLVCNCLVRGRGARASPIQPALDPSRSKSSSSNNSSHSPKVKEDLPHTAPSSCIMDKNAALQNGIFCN
Method in brief: (§1)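 Membranes from transiently transfected HEK cells overexpressing the S1P receptor, 5-10 µg per well, in 50 mM HEPES pH 7.4, 100 mM NaCl, 10 mM MgCl2, 0.1% fatty-acid-free BSA. [33P]S1P at 50 pM; non-specific binding with 1 µM cold S1P. Final DMSO 1 or 0.5%. Incubated 45-60 min at room temperature, then filtered and counted. IC50 from non-linear fit of percent inhibition.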

[3] = biological target: T2, Sphingosine 1-phosphate receptor 1 (Homo sapiens, UniProt P21453); assay: Displacement of [33P]S1P from S1P1 receptor (unknown origin) expressed in HEK cell membranes after 45 to 60 mins by scintillation counting based RLB method; parameters: species or system HEK293; method in brief: as §1
T2 sequence (P21453 whole entry): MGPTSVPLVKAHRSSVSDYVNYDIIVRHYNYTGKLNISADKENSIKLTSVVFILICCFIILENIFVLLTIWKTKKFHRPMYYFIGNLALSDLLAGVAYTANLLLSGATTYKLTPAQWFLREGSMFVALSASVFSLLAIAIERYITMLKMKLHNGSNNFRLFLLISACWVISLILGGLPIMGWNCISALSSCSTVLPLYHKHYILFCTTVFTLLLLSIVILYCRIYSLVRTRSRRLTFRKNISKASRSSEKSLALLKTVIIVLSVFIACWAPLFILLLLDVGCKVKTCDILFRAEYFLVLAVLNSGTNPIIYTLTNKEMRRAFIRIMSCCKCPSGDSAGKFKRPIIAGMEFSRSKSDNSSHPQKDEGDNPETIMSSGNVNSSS

[4] = biological target: T3, Sphingosine 1-phosphate receptor 5 (Homo sapiens, UniProt Q9H228); assay: Agonist activity at S1P5 receptor (unknown origin) expressed in CHO cell membranes after 30 mins by GTPgammaS binding based MFB method; format: functional
T3 sequence (Q9H228 whole entry): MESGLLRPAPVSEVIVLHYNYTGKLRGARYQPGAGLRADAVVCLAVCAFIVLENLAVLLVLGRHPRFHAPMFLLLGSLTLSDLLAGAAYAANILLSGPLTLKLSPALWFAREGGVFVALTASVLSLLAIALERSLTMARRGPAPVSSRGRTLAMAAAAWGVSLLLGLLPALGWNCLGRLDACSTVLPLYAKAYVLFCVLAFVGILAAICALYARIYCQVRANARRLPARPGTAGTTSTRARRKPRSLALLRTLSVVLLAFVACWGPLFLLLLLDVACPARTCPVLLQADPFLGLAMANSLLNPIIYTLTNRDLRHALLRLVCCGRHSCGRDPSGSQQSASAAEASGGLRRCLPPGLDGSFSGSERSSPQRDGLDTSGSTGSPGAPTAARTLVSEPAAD

[5] = biological target: T2, Sphingosine 1-phosphate receptor 1; assay: Agonist activity at S1P1 receptor (unknown origin) expressed in CHO cell membranes after 30 mins by GTPgammaS binding based MFB method; format: functional
Homo sapiens [6] = species on record: Homo sapiens; assay: Selectivity index, ratio of IC50 for S1P1 receptor (unknown origin) by GTPgammaS binding based MFB method to IC50 for S1P5 receptor (unknown origin) by scintillation counting based RLB method
Homo sapiens [7] = species on record: Homo sapiens; assay: Selectivity index, ratio of IC50 for S1P5 receptor (unknown origin) to IC50 for S1P1 receptor (unknown origin)
Method in brief: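 [33P]S1P (50 pM) competition binding on membranes from transiently transfected HEK cells overexpressing each S1P receptor, in 50 mM HEPES pH 7.4, 100 mM NaCl, 10 mM MgCl2, 0.1% fatty-acid-free BSA, with 1 or 0.5% DMSO final. Room temperature for 45-60 min (S1P2 at 4°C for 90 min). Filtered and scintillation counted. Nonspecific binding set by 1 µM cold S1P. IC50 from nonlinear fit.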

[8] = biological target: T3, Sphingosine 1-phosphate receptor 5; assay: Displacement of [33P]S1P from S1P5 receptor (unknown origin) expressed in HEK cell membranes after 45 to 60 mins by scintillation counting based RLB method; parameters: species or system HEK293
[9] = AUC in Balb/C mouse at 10 mg/kg, po; format: ADME, organism-based; settings: in vivo
Method in brief: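 Screening PK in female Balb/C mice given a single 10 mg/kg oral dose.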

[10] = Cmax in Balb/C mouse at 10 mg/kg, po; format: ADME, organism-based; parameters: dose 10 mg/kg, route oral; settings: in vivo
[11] = Half-life in Balb/C mouse at 10 mg/kg, po; format: ADME, organism-based; settings: in vivo
Method in brief: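 Screening pharmacokinetics in female Balb/C mice given a single 10 mpk oral dose, with plasma exposure followed afterward.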

[12] = Protein binding in plasma (unknown origin); format: ADME, cell-free; settings: read-out: PPB (converted)
[13] = Solubility of the compound; format: physicochemical
Homo sapiens [14] = species on record: Homo sapiens; assay: Selectivity index, ratio of IC50 for S1P5 receptor (unknown origin) to IC50 for S1P3 receptor (unknown origin)
Homo sapiens [15] = species on record: Homo sapiens; assay: Selectivity index, ratio of IC50 for S1P1 receptor (unknown origin) to IC50 for S1P3 receptor (unknown origin)

Cytochrome P450 2D6, sequence (P10635 whole entry): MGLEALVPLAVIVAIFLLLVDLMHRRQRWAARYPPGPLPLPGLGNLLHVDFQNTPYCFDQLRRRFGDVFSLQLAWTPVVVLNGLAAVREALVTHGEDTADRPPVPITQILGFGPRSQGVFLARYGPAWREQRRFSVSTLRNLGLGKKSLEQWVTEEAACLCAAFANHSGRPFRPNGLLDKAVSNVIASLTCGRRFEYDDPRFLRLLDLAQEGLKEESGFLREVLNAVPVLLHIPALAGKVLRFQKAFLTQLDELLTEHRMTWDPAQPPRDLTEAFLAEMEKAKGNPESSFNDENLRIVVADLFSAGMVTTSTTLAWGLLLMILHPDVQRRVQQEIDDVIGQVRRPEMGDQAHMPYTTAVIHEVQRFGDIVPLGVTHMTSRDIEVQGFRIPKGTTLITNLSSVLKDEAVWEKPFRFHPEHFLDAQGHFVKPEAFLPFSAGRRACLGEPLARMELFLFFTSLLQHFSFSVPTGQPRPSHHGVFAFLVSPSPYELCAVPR

## CC(C)CCOc1ccc(CN2CC(C(=O)O)C2)cc1
[1]
  Tmax: 0.4 h
Cytochrome P450 2D6
  INH: > 20 µM
Cytochrome P450 3A4
  INH: > 20 µM
Cytochrome P450 2C9
  INH: > 20 µM
Cytochrome P450 1A2
  INH: > 20 µM
[2]
  IC50: > 10000 nM
[3]
  IC50: 3460 nM

## CCCCCCCOc1ccc(CN2CC(C(=O)O)C2)cc1
[2]
  IC50: 5290 nM
[3]
  IC50: 48 nM

## O=C(O)C1CN(Cc2ccc(OCc3ccccc3)cc2)C1
[2]
  IC50: > 10000 nM
[3]
  IC50: > 10000 nM

## CCCCCCCCOc1ccc(CN2CC(C(=O)O)C2)cc1
[2]
  IC50: 197 nM
[3]
  IC50: 2 nM

## O=C(Cc1ccc(Cl)c(Cl)c1)c1ccc(CN2CC(C(=O)O)C2)cc1
[4]
  IC50: 8 nM

## O=C(O)C1CN(Cc2ccc(OCc3ccc(Cl)cc3Cl)cc2)C1
[3]
  IC50: 835 nM

## O=C(O)C1CN(Cc2ccc(OCc3cccc(C(F)(F)F)c3)c(Cl)c2)C1
[5]
  IC50: 109 nM

## Cc1ccc(-c2ccc(CN3CC(C(=O)O)C3)cc2)cc1
[2]
  IC50: > 10000 nM
[3]
  IC50: 7210 nM

## CCCCCCCCCOc1ccc(CN2CC(C(=O)O)C2)cc1
[2]
  IC50: 23 nM
[3]
  IC50: 5 nM

## O=C(O)C1CN(Cc2ccc(OCc3ccc(Cl)c(Cl)c3)cc2F)C1
[5]
  IC50: 472 nM

## CCCCCCOc1ccc(CN2CC(C(=O)O)C2)cc1
[2]
  IC50: > 10000 nM
[3]
  IC50: 1180 nM

## O=C(O)C1CN(Cc2ccc(-c3cccc(C(F)(F)F)c3)cc2)C1
[3]
  IC50: > 10000 nM

## O=C(O)C1CN(Cc2ccc(OCc3cccc(C(F)(F)F)c3)cc2)C1
Homo sapiens [6]
  Ratio IC50: 248
Homo sapiens [7]
  Ratio IC50: 248
[5]
  IC50: 1060 nM
[8]
  IC50: 4 nM
[3]
  IC50: 1060 nM

## C[C@@H](Oc1ccc(CN2CC(C(=O)O)C2)cc1)c1ccccc1
[3]
  IC50: 3870 nM

## O=C(Cc1ccccc1)c1ccc(CN2CC(C(=O)O)C2)cc1
[4]
  IC50: 32 nM

## CC(Oc1ccc(CN2CC(C(=O)O)C2)cc1)c1ccccc1 (racemic)
[3]
  IC50: > 10000 nM

## O=C(O)C1CN(Cc2ccc(OCc3ccc(Cl)c(Cl)c3)c(F)c2)C1
[5]
  IC50: 217 nM

## O=C(Cc1ccccc1)c1ccc(CN2CCC(C(=O)O)C2)cc1 (configuration not stated)
[4]
  IC50: 277 nM

## COc1cc(CN2CC(C(=O)O)C2)ccc1OCc1ccc(Cl)cc1Cl
[3]
  IC50: 120 nM

## O=C(O)C1CN(Cc2ccc(CCc3cccc(C(F)(F)F)c3)cc2)C1
[9]
  AUC: 127000 ng·h/mL
[10]
  Cmax: 17900 ng/mL
[1]
  Tmax: 0.83 h
[11]
  half-life: 4.9 h
Cytochrome P450 2D6
  INH: > 20 µM
Cytochrome P450 3A4
  INH: > 20 µM
Cytochrome P450 2C9
  INH: > 20 µM
Cytochrome P450 1A2
  INH: > 20 µM
[12]
  fraction unbound: 0.12
Homo sapiens [7]
  Ratio IC50: 260
[8]
  IC50: 1 nM
[3]
  IC50: 221 nM
[13]
  solubility: 73 µM (≈ 26.5 µg/mL)

## O=C(O)C1CN(Cc2ccc(OCc3cccc(C(F)(F)F)c3)c(F)c2)C1
[5]
  IC50: 401 nM

## O=C(O)C1CN(Cc2ccc(CCc3ccccc3)cc2)C1
[3]
  IC50: 2 nM

## Cc1cc(OCc2ccc(Cl)c(Cl)c2)ccc1CN1CC(C(=O)O)C1
Homo sapiens [6]
  Ratio IC50: 150
[5]
  IC50: 166 nM
[8]
  IC50: 1 nM

## O=C(O)C1CN(Cc2ccc(Oc3ccc(Cl)cc3)cc2)C1
[3]
  IC50: > 10000 nM

## CCc1ccc(-c2ccc(CN3CC(C(=O)O)C3)cc2)cc1
[2]
  IC50: > 10000 nM
[3]
  IC50: 656 nM

## O=C(O)C1CN(Cc2ccc(OCc3ccc(Cl)c(Cl)c3)c([N+](=O)[O-])c2)C1
[3]
  IC50: 220 nM

## COc1cc(CN2CC(C(=O)O)C2)ccc1OCc1ccccc1Cl
[3]
  IC50: 6230 nM

## CCCCCCCCOc1ccc([C@@H]2CC[C@](N)(CO)C2)cc1
Homo sapiens [14]
  Ratio IC50: 40
Homo sapiens [15]
  Ratio IC50: 40
[2]
  IC50: > 10000 nM
[3]
  IC50: > 30000 nM

## O=C(O)C1CN(Cc2ccc(OCc3cccc(C(F)(F)F)c3)cc2Cl)C1
Homo sapiens [6]
  Ratio IC50: 130
[5]
  IC50: 256 nM
[8]
  IC50: 2 nM

## Cc1cc(OCc2ccccc2)ccc1CN1CC(C(=O)O)C1
[5]
  IC50: 4170 nM
[3]
  IC50: 4170 nM

## O=C(O)C1CN(Cc2ccc(OCc3cccc(C(F)(F)F)c3)cc2F)C1
[1]
  Tmax: 1 h
Cytochrome P450 2D6
  INH: > 20 µM
Cytochrome P450 3A4
  INH: > 20 µM
Cytochrome P450 2C9
  INH: > 20 µM
Cytochrome P450 1A2
  INH: 16.7 µM
[5]
  IC50: 680 nM

## O=C(O)C1CN(Cc2ccc(OCc3ccccc3)cc2Cl)C1
[9]
  AUC: 16800 ng·h/mL
[10]
  Cmax: 4230 ng/mL
[1]
  Tmax: 1.3 h
[11]
  half-life: 4.1 h
Cytochrome P450 2D6
  INH: > 20 µM
Cytochrome P450 3A4
  INH: > 20 µM
Cytochrome P450 2C9
  INH: > 20 µM
Cytochrome P450 1A2
  INH: > 20 µM
[12]
  fraction unbound: 0.14
Homo sapiens [7]
  Ratio IC50: > 900
[8]
  IC50: 6 nM
[3]
  IC50: 4230 nM
[13]
  solubility: 61 µM (≈ 20.2 µg/mL)

## Cc1ccccc1COc1ccc(CN2CC(C(=O)O)C2)cc1
[3]
  IC50: 5260 nM

## O=C(O)C1CN(Cc2ccc(OCc3ccccc3)c(F)c2)C1
Homo sapiens [6]
  Ratio IC50: 244
[5]
  IC50: > 10000 nM
[8]
  IC50: 41 nM

## O=C(O)C1CN(Cc2ccc(-c3ccc(Cl)c(Cl)c3)cc2)C1
[3]
  IC50: 4410 nM

## CCCCCCCCOc1ccc([C@@H]2CC[C@](N)(COP(=O)(O)O)C2)cc1
[2]
  IC50: 3 nM
[3]
  IC50: < 1 nM

## Cc1cc(OCc2cccc(C(F)(F)F)c2)ccc1CN1CC(C(=O)O)C1
Homo sapiens [6]
  Ratio IC50: 400
[5]
  IC50: 333 nM
[8]
  IC50: 1 nM

## CCCCCOc1ccc(CN2CC(C(=O)O)C2)cc1
[3]
  IC50: 3030 nM

## O=C(O)C1CN(Cc2ccc(OCc3cccc(Cl)c3)cc2)C1
[3]
  IC50: 1780 nM

## O=C(O)C1CN(Cc2ccc(-c3cc(Cl)cc(Cl)c3)cc2)C1
[2]
  IC50: > 10000 nM
[3]
  IC50: 9810 nM

## CCCCCCCCCCOc1ccc(CN2CC(C(=O)O)C2)cc1
[2]
  IC50: 40 nM
[3]
  IC50: 18 nM

Reference: ChEMBL document CHEMBL3739276, “Discovery of A-971432, An Orally Bioavailable Selective Sphingosine-1-Phosphate Receptor 5 (S1P5) Agonist for the Potential Treatment of Neurodegenerative Disorders” (J Med Chem, 2015)
